From ChEMBL document CHEMBL5528045, “Discovery of Orally Bioavailable FmlH Lectin Antagonists as Treatment for Urinary Tract Infections” (J Med Chem, 2024)

Assays:
FmlH (Escherichia coli) = test: Inhibition of C-terminal 6His-tagged biotinylated FmIH (Escherichia coli CFT073) expressed in Escherichia coli C600 cells incubated for 1 hr
[1] = Initial plasma concentration in mouse at 3 mg/kg, iv by LC-MS/MS method; format: ADME, organism-based
Summary of the method: (§1)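 Single dose in mice, given 3 mg/kg intravenously or 10 mg/kg orally. Plasma was followed over 8 h, and the mean plasma concentration-time profile was used. Oral bioavailability (%F) was calculated from the IV and PO exposures.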

[2] = Half-life in mouse at 3 mg/kg, iv by LC-MS/MS method; format: ADME, organism-based; settings: in vivo
Summary of the method: as §1

[3] = Volume of distribution at steady state in mouse at 3 mg/kg, iv by LC-MS/MS method; format: ADME, organism-based; settings: in vivo, read-out: Vdss
Summary of the method: as §1

[4] = Clearance in mouse at 3 mg/kg, iv by LC-MS/MS method; format: ADME, organism-based; settings: in vivo
Summary of the method: as §1

[5] = Tlast in mouse at 3 mg/kg, iv by LC-MS/MS method; format: ADME, organism-based; settings: in vivo
Summary of the method: as §1

[6] = AUC(0 to last) in mouse at 3 mg/kg, iv by LC-MS/MS method; format: ADME, organism-based; settings: in vivo
Summary of the method: as §1

[7] = AUCinfinity in mouse at 3 mg/kg, iv by LC-MS/MS method; format: ADME, organism-based; settings: in vivo
Summary of the method: as §1

[8] = Mean residence time(0 to last) in mouse at 3 mg/kg, iv by LC-MS/MS method; format: ADME, organism-based; settings: in vivo
Summary of the method: as §1

[9] = Mean residence time(0 to infinity) in mouse at 3 mg/kg, iv by LC-MS/MS method; format: ADME, organism-based; settings: in vivo
Summary of the method: as §1

[10] = AUCextra in mouse at 3 mg/kg, iv by LC-MS/MS method; format: ADME, organism-based; settings: in vivo
Summary of the method: as §1

[11] = AUMCextra in mouse at 3 mg/kg, iv by LC-MS/MS method; format: ADME, organism-based; settings: in vivo
Summary of the method: as §1

[12] = Cmax in mouse at 10 mg/kg, po by LC-MS/MS method; format: ADME, organism-based; settings: in vivo
Summary of the method: as §1

[13] = Tmax in mouse at 10 mg/kg, po by LC-MS/MS method; format: ADME, organism-based; settings: in vivo
Summary of the method: as §1

[14] = Half life in mouse at 10 mg/kg, po by LC-MS/MS method; format: ADME, organism-based; settings: in vivo
Summary of the method: as §1

[15] = AUC(0 to last) in mouse at 10 mg/kg, po by LC-MS/MS method; format: ADME, organism-based; settings: in vivo
Summary of the method: as §1

[16] = AUC(0 to infinity) in mouse at 10 mg/kg, po by LC-MS/MS method; format: ADME, organism-based; settings: in vivo
Summary of the method: as §1

[17] = MRT(0 to last) in mouse at 10 mg/kg, po by LC-MS/MS method; format: ADME, organism-based; settings: in vivo
Summary of the method: as §1

[18] = MRT(0 to infinity) in mouse at 10 mg/kg, po by LC-MS/MS method; format: ADME, organism-based; settings: in vivo
Summary of the method: as §1

[19] = AUCextra in mouse at 10 mg/kg, po by LC-MS/MS method; format: ADME, organism-based; settings: in vivo
Summary of the method: as §1

[20] = AUMCextra in mouse at 10 mg/kg, po by LC-MS/MS method; format: ADME, organism-based; settings: in vivo
Summary of the method: as §1

[21] = Oral bioavailability in mouse at 10 mg/kg by LC-MS/MS method; format: ADME, organism-based; settings: in vivo
Summary of the method: as §1

[22] = Tlast in mouse at 10 mg/kg, po by LC-MS/MS method; format: ADME, organism-based; settings: in vivo
Summary of the method: as §1

[23] = Drug concentration in mouse urine at 2 mg/kg, po measured at 24 hrs by HPLC-MS/MS analysis; format: ADME, organism-based; settings: read-out: Ct
Summary of the method: (§2)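 9-week-old C3H/HeN mice, n=5 per dose group, were dosed once by oral gavage. The compound was in 1% methyl cellulose, vortexed, sonicated 20 min, warmed at 50 °C for 10 min and vortexed again just before dosing. Mean urine concentration is reported.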

[24] = Drug concentration in mouse urine at 20 mg/kg, po measured at 24 hrs by HPLC-MS/MS analysis; format: ADME, organism-based; settings: read-out: Ct
Summary of the method: as §2

With CC(=O)N[C@H]1[C@H](Oc2cccc(C(F)(F)F)c2-c2cccc(CC#N)c2)O[C@H](CO)[C@H](O)[C@@H]1O the IC50 (FmlH (Escherichia coli)) was 800 nM.
With CC(=O)N[C@H]1[C@H](Oc2cccc(C(F)(F)F)c2-c2cc(C#N)cc(C(F)(F)F)c2)O[C@H](CO)[C@H](O)[C@@H]1O the IC50 (FmlH (Escherichia coli)) was 6000 nM.
For CC(=O)N[C@H]1[C@H](Oc2cccc(C(F)(F)F)c2-c2ccc(F)cc2F)O[C@H](CO)[C@H](O)[C@@H]1O, the IC50 (FmlH (Escherichia coli)) was 320 nM.
Work on CC(=O)N[C@H]1[C@H](Oc2cccc(C(F)(F)F)c2-c2ccccc2F)O[C@H](CO)[C@H](O)[C@@H]1O yielded an IC50 (FmlH (Escherichia coli)) of 710 nM.
CC(=O)N[C@H]1[C@H](Oc2cccc(C(F)(F)F)c2-c2cccc(C(=O)NS(C)(=O)=O)c2)O[C@H](CO)[C@H](O)[C@@H]1O showed an IC50 (FmlH (Escherichia coli)) of 310 nM.
CC(=O)N[C@H]1[C@H](Oc2cccc(C(F)(F)F)c2-c2cc(F)cc(C(F)(F)F)c2)O[C@H](CO)[C@H](O)[C@@H]1O showed an IC50 (FmlH (Escherichia coli)) of 9000 nM.
For CC(=O)N[C@@H]1[C@@H](O)[C@@H](O)[C@@H](CO)O[C@H]1C(=O)Nc1ccccc1-c1cccc(NS(C)(=O)=O)c1, the IC50 (FmlH (Escherichia coli)) was 6900 nM.
Work on CS(=O)(=O)Nc1cccc(-c2ccccc2C[C@@H]2O[C@H](CO)[C@H](O)[C@H](O)[C@H]2O)c1 yielded an IC50 (FmlH (Escherichia coli)) of 15000 nM.
With CC(=O)N[C@H]1[C@H](Oc2cccc(C(F)(F)F)c2-c2cccc(F)c2)O[C@H](CO)[C@H](O)[C@@H]1O the IC50 (FmlH (Escherichia coli)) was 480 nM.
With CC(=O)N[C@H]1[C@H](Oc2cccc(C(F)(F)F)c2-c2cc(F)cc(C#N)c2)O[C@H](CO)[C@H](O)[C@@H]1O the IC50 (FmlH (Escherichia coli)) was 2000 nM.
Work on CS(=O)(=O)Nc1cccc(-c2ccccc2C[C@@H]2O[C@H](CO)[C@H](O)[C@H](O)[C@H]2[N+](=O)[O-])c1 yielded an IC50 (FmlH (Escherichia coli)) greater than 50000 nM.
In the case of CC(=O)N[C@H]1[C@H](Oc2cccc(C(F)(F)F)c2-c2cccc(NS(C)(=O)=O)c2)O[C@H](CO)[C@H](O)[C@@H]1O, the IC50 (FmlH (Escherichia coli)) is reported as 35 nM.
With CS(=O)(=O)Nc1cccc(-c2ccccc2C[C@@H]2O[C@H](CO)[C@H](O)[C@H](O)[C@H]2F)c1 the IC50 (FmlH (Escherichia coli)) was 7300 nM.
CC(=O)N[C@H]1[C@H](Oc2cccc(C(F)(F)F)c2-c2cccc(CS(C)(=O)=O)c2)O[C@H](CO)[C@H](O)[C@@H]1O showed an IC50 (FmlH (Escherichia coli)) of 450 nM.
CC(=O)N[C@H]1[C@H](Oc2cccc(C(F)(F)F)c2-c2ccc(F)c(F)c2)O[C@H](CO)[C@H](O)[C@@H]1O gave a C0 [1] of 3190 ng/mL, a half-life [2] of 1.26 h and a Vd [3] of 2.39 L/kg. For the same compound, the clearance [4] was 28 mL/min/kg, the Tlast [5] was 8 h and the AUC(0-t) [6] was 1790 ng·h/mL. For the same compound, the AUC(0-inf) [7] was 1810 ng·h/mL, the MRT last [8] was 1.34 h and the MRT inf [9] was 1.43 h. The “%AUCextra” value [10] was 1.07%, the AUMC [11] was 7.31% and the Cmax [12] was 472 ng/mL. For the same compound, the Tmax [13] was 2.64 h, the half-life [14] was 1.8 h and the AUC(0-t) [15] was 1830 ng·h/mL. The AUC(0-inf) [16] was 1860 ng·h/mL, the MRT last [17] was 3.53 h and the MRT inf [18] was 3.67 h. The “%AUCextra” value [19] was 1.64%, the AUMC [20] was 5.96% and the bioavailability [21] was 30.7%. The IC50 (FmlH (Escherichia coli)) was 240 nM.
In the case of CC(=O)N[C@H]1[C@H](Oc2cccc(C(F)(F)F)c2-c2ccc(F)c(F)c2F)O[C@H](CO)[C@H](O)[C@@H]1O, the IC50 (FmlH (Escherichia coli)) is reported as 700 nM.
With COc1cc(F)cc(-c2c(O[C@@H]3O[C@H](CO)[C@H](O)[C@H](O)[C@H]3NC(C)=O)cccc2C(F)(F)F)c1 the IC50 (FmlH (Escherichia coli)) was 6000 nM.
With CC(=O)N[C@H]1[C@H](Oc2cccc(C(F)(F)F)c2-c2ccc(F)cc2)O[C@H](CO)[C@H](O)[C@@H]1O the C0 [1] was 4430 ng/mL, the half-life [2] was 1.47 h and the Vd [3] was 1.42 L/kg. For the same compound, the clearance [4] was 13.6 mL/min/kg, the Tlast [5] was 8 h and the AUC(0-t) [6] was 3660 ng·h/mL. The AUC(0-inf) [7] was 3740 ng·h/mL, the MRT last [8] was 1.59 h and the MRT inf [9] was 1.75 h. For the same compound, the “%AUCextra” value [10] was 1.9%, the AUMC [11] was 10.8% and the Cmax [12] was 1480 ng/mL. It also gave a Tmax [13] of 2 h, a half-life [14] of 1.92 h and a Tlast [22] of 8 h. For the same compound, the AUC(0-t) [15] was 6070 ng·h/mL, the AUC(0-inf) [16] was 6560 ng·h/mL and the MRT last [17] was 3.18 h. For the same compound, the MRT inf [18] was 3.75 h, the “%AUCextra” value [19] was 7.55% and the AUMC [20] was 21.6%. For the same compound, the bioavailability [21] was 52.7%, the concentration at 24 h [23] was 15.8 ng/mL and the concentration at 24 h [24] was 66.3 ng/mL. The IC50 (FmlH (Escherichia coli)) was 190 nM.
CC(=O)N[C@H]1[C@H](Oc2cccc(C(F)(F)F)c2-c2ccc(F)c(NS(=O)(=O)c3ccccc3)c2)O[C@H](CO)[C@H](O)[C@@H]1O gave an IC50 (FmlH (Escherichia coli)) of 190 nM.
In the case of CC(=O)N[C@H]1[C@H](Oc2cccc(C(F)(F)F)c2-c2cc(F)cc(F)c2)O[C@H](CO)[C@H](O)[C@@H]1O, the IC50 (FmlH (Escherichia coli)) is reported as 6000 nM.
CC(=O)N[C@H]1[C@H](Oc2cccc(C(F)(F)F)c2-c2cccc(N(C)S(=O)(=O)O)c2)O[C@H](CO)[C@H](O)[C@@H]1O gave an IC50 (FmlH (Escherichia coli)) of 2000 nM.
COc1cc(-c2c(O[C@@H]3O[C@H](CO)[C@H](O)[C@H](O)[C@H]3NC(C)=O)cccc2C(F)(F)F)cc(C(F)(F)F)c1 showed an IC50 (FmlH (Escherichia coli)) of 18000 nM.
Compound CC(=O)N[C@@H]1[C@@H](O)[C@@H](O)[C@@H](CO)O[C@H]1Cc1ccccc1-c1cccc(NS(C)(=O)=O)c1 has an IC50 (FmlH (Escherichia coli)) of 15000 nM.
CC(=O)N[C@H]1[C@H](Oc2ccccc2-c2cccc(NS(C)(=O)=O)c2)O[C@H](CO)[C@H](O)[C@@H]1O showed an IC50 (FmlH (Escherichia coli)) of 230 nM.
CC(=O)N[C@H]1[C@H](Oc2cccc(C(F)(F)F)c2-c2ccc(F)c(NS(C)(=O)=O)c2)O[C@H](CO)[C@H](O)[C@@H]1O gave an IC50 (FmlH (Escherichia coli)) of 890 nM.
CS(=O)(=O)Nc1cccc(-c2ccccc2O[C@@H]2O[C@H](CO)[C@H](O)[C@H](O)[C@H]2O)c1 gave an IC50 (FmlH (Escherichia coli)) of 1600 nM.
CC(=O)N[C@H]1[C@H](Oc2cccc(C(F)(F)F)c2-c2ccc3ccn(S(C)(=O)=O)c3c2)O[C@H](CO)[C@H](O)[C@@H]1O showed an IC50 (FmlH (Escherichia coli)) of 600 nM.
With CC(=O)N[C@H]1[C@H](Oc2cccc(C(F)(F)F)c2-c2cccc(F)c2F)O[C@H](CO)[C@H](O)[C@@H]1O the IC50 (FmlH (Escherichia coli)) was 590 nM.
